Experimental data from ChEMBL document CHEMBL2176870 (J Med Chem, 2012).
≈ marks a conversion by molar mass, not a printed value. Calls of active or inactive are those of the source. No cut-off for these calls is given here.

Tests used:
[1] = Plasma clearance in Sprague-Dawley rat plasma at 2 x 50 mg/kg, iv; type: ADME, organism-based; design: dose 50 mg/kg, route intravenous
Proteus mirabilis = experiment: Antibacterial activity against Proteus mirabilis; type: functional
Moraxella catarrhalis = experiment: Antibacterial activity against Moraxella catarrhalis; type: functional
Haemophilus influenzae = experiment: Antibacterial activity against Haemophilus influenzae; type: functional
Neisseria gonorrhoeae = experiment: Antibacterial activity against Neisseria gonorrhoeae; type: functional
Staphylococcus aureus [2] = experiment: Antibacterial activity against methicillin-resistant Staphylococcus aureus NRS384 assessed as killing activity at 600 to 1200 mg q6h with prolonged infusion of 2 hrs; type: functional, organism-based
Staphylococcus aureus [3] = experiment: Antibacterial activity against methicillin-resistant Staphylococcus aureus NRS385; type: functional
Outline: (§1)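 CLSI broth microdilution: serial 2-fold dilutions from 0.06 to 64 μg/mL in cation-adjusted Mueller–Hinton broth, inoculum 5 × 10^5 CFU/mL, 35 °C for 18 h. MIC is the lowest concentration with no visible growth.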

Staphylococcus aureus [4] = experiment: Antibacterial activity against methicillin-resistant Staphylococcus aureus NRS384; type: functional; outline: as §1
Staphylococcus aureus [5] = experiment: Antibacterial activity against methicillin-resistant Staphylococcus aureus NRS382; type: functional; outline: as §1
[6] = Terminal elimination half life in Sprague-Dawley rat heart at 2 x 50 mg/kg, iv; type: ADME, organism-based; design: dose 50 mg/kg, route intravenous; settings: read-out: beta t1/2 (converted)
Outline: (§2)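 Female Sprague–Dawley rats given two iv doses of 50 mg/kg. Levels measured in plasma, liver, kidney, brain, heart and lung. Cmax reported as ng/g for tissue and ng/mL for plasma; AUC(0–∞) as ng·h/mL. Half-life is the terminal elimination value.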

[7] = Terminal elimination half life in Sprague-Dawley rat brain at 2 x 50 mg/kg, iv; type: ADME, organism-based; design: dose 50 mg/kg, route intravenous; settings: read-out: beta t1/2 (converted); outline: as §2
[8] = Terminal elimination half life in Sprague-Dawley rat kidney at 2 x 50 mg/kg, iv; type: ADME, organism-based; design: dose 50 mg/kg, route intravenous; settings: read-out: beta t1/2 (converted); outline: as §2
[9] = Terminal elimination half life in Sprague-Dawley rat liver at 2 x 50 mg/kg, iv; type: ADME, organism-based; design: dose 50 mg/kg, route intravenous; settings: read-out: beta t1/2 (converted); outline: as §2
[10] = AUC (0 to infinity) in Sprague-Dawley rat heart at 2 x 50 mg/kg, iv; type: ADME, organism-based; design: time infinity, dose 50 mg/kg, route intravenous; outline: as §2
[11] = AUC (0 to infinity) in Sprague-Dawley rat kidney at 2 x 50 mg/kg, iv; type: ADME, organism-based; design: time infinity, dose 50 mg/kg, route intravenous; outline: as §2
[12] = AUC (0 to infinity) in Sprague-Dawley rat plasma at 2 x 50 mg/kg, iv; type: ADME, organism-based; design: time infinity, dose 50 mg/kg, route intravenous; outline: as §2
[13] = Cmax in Sprague-Dawley rat lung at 2 x 50 mg/kg, iv; type: ADME, organism-based; design: dose 50 mg/kg, route intravenous; outline: as §2
[14] = Cmax in Sprague-Dawley rat heart at 2 x 50 mg/kg, iv; type: ADME, organism-based; design: dose 50 mg/kg, route intravenous; outline: as §2
[15] = Cmax in Sprague-Dawley rat brain at 2 x 50 mg/kg, iv; type: ADME, organism-based; design: dose 50 mg/kg, route intravenous; outline: as §2
[16] = Cmax in Sprague-Dawley rat kidney at 2 x 50 mg/kg, iv; type: ADME, organism-based; design: dose 50 mg/kg, route intravenous; outline: as §2
[17] = Cmax in Sprague-Dawley rat liver at 2 x 50 mg/kg, iv; type: ADME, organism-based; design: dose 50 mg/kg, route intravenous; outline: as §2
[18] = Cmax in Sprague-Dawley rat plasma at 2 x 50 mg/kg, iv; type: ADME, organism-based; design: dose 50 mg/kg, route intravenous; outline: as §2
Canis familiaris = experiment: Toxicity in beagle dog assessed as cardiovascular functions up to 100 mg/kg, iv; type: organism-based, Canis lupus familiaris, Heart; design: dose 100 mg/kg, route intravenous; settings: in vivo
Outline: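 Beagle dogs given single iv infusions up to 100 mg/kg. Clinical signs and cardiovascular function, including QT interval, were monitored.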

[19] = Toxicity in iv dosed dog administered bid for 2 weeks; type: organism-based, Canis lupus familiaris; settings: in vivo
Outline: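 Dogs dosed iv twice daily for 14 days; NOAEL determined, with body weight monitored.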

[20] = Toxicity in iv dosed rat; type: organism-based; settings: in vivo
Outline: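 Rats given a single intravenous dose for maximum tolerated dose. A separate 2-week study used twice-daily intravenous dosing, with NOAEL set from clinical findings and macroscopic and microscopic examination. Safety pharmacology used single intravenous injections up to 200 mg/kg, assessing central nervous system and respiratory functions.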

[21] = Toxicity in iv dosed mouse; type: organism-based; settings: in vivo
Outline: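 Single intravenous dosing in mice; maximum tolerated dose determined.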

Albumin = Albumin (Homo sapiens, UniProt P02768); experiment: Binding affinity to human serum albumin; type: ADME; settings: isolated protein
Chain of Albumin (P02768 whole entry): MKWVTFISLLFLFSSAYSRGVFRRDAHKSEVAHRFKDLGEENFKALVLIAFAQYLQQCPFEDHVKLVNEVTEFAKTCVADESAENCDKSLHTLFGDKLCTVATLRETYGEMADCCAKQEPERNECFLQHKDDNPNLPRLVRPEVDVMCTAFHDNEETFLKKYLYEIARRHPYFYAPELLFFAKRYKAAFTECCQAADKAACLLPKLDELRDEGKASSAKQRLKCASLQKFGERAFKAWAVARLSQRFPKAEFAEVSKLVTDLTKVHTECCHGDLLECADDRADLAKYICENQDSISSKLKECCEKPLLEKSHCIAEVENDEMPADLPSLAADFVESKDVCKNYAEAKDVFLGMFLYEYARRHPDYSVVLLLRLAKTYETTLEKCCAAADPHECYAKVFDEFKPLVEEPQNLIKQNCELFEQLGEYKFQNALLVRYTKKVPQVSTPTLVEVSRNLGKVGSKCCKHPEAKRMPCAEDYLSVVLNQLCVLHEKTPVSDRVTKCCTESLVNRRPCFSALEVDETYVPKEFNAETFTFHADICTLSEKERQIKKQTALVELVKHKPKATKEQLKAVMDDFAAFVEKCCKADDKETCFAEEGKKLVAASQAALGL

[22] = Thermodynamic aqueous solubility of the compound in 1 to 5% of glucose; type: physicochemical; settings: 1 to 5% glucose in water; read-out: Therm_solubility
Outline: (§3)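 Solubility measured in an aqueous solution containing 20% hydroxypropyl-β-cyclodextrin together with 1–5% glucose.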

[23] = Thermodynamic aqueous solubility of the compound in 20% hydroxypropyl-beta-cyclodextrin; type: physicochemical; settings: 20% hydroxypropyl-beta-cyclodextrin in water; read-out: Therm_solubility; outline: as §3
[24] = Thermodynamic aqueous solubility of the compound at pH 7.4; type: physicochemical; settings: buffer, read-out: Therm_solubility
[25] = test system: Staphylococcus haemolyticus; experiment: Antibacterial activity against methicillin-resistant Staphylococcus haemolyticus; type: functional
[26] = target: T1, Enoyl-[acyl-carrier-protein] reductase [NADPH] FabI (Staphylococcus aureus, UniProt Q6GI75); experiment: Inhibition of Staphylococcus aureus recombinant FabI using trans-2-octenoyl N-acetylcysteamine thioester as substrate preincubated for 60 mins
T1 sequence (Q6GI75 whole entry): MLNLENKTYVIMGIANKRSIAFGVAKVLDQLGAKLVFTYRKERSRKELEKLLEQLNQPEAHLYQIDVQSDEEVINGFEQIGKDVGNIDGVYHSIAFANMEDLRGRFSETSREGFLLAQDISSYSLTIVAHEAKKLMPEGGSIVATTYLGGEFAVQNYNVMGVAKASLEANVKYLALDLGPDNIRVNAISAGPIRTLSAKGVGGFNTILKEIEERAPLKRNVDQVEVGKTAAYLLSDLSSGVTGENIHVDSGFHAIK
Outline: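 Recombinant S. aureus FabI (2 nM) in 50 mM ADA pH 6.5, 1 mM DTT, 0.006% Triton X-100, 50 mM NaCl. Preincubated 60 min at room temperature with 40 μM NADPH, 10 μM NADP+ and inhibitor in DMSO. Reaction started with 100 μM t-o-NAC. Inhibition versus untreated samples; IC50 by Langmuir fit.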

Streptococcus pneumoniae = experiment: Antibacterial activity against Streptococcus pneumoniae D39 after 18 hrs by broth microdilution method; type: functional; settings: D39, 18 h
Outline: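 CLSI broth microdilution with 2-fold dilutions from 0.06 to 64 μg/mL. Cation-adjusted Mueller–Hinton broth with 2.5% lysed horse blood, inoculum 5 × 10^5 CFU/mL, grown at 35 °C for 18 h in 5% CO2. MIC is the lowest concentration showing no visible growth.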

Enterococcus faecalis = experiment: Antibacterial activity against Enterococcus faecalis ATCC 29212 after 18 hrs by broth microdilution method; type: functional; settings: ATCC 29212, 18 h
Outline: (§4)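 CLSI broth microdilution with serial 2-fold dilutions from 0.06 to 64 μg/mL. Cation-adjusted Mueller–Hinton broth, inoculum 5 × 10^5 CFU/mL, incubated at 35 °C for 18 h. MIC taken as the lowest concentration with no visible growth.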

Rattus norvegicus = experiment: Toxicity in rat assessed as effect on central nervous system and respiratory functions up to 200 mg/kg, iv; type: organism-based; design: dose 200 mg/kg, route intravenous; settings: in vivo
Outline: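 Safety pharmacology in rats given single iv injections up to 200 mg/kg. Clinical signs, central nervous system effects and respiratory function were monitored.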

Escherichia coli = experiment: Antibacterial activity against Escherichia coli C7 after 18 hrs by broth microdilution method; type: functional; settings: C7, 18 h
Staphylococcus aureus [27] = experiment: Antibacterial activity against Staphylococcus aureus CIP54.146 after 18 hrs by broth microdilution method; type: functional; settings: CIP54.146, 18 h; outline: as §4
Staphylococcus aureus [28] = experiment: Antibacterial activity against community acquired methicillin-resistant Staphylococcus aureus; type: functional

Question: For `CCc1cc(O)c(Oc2ccc(C(N)=O)cc2F)cc1F`, which clearance [1] is on record?
Answer: The clearance was 107 mL/min/kg.

Question: And the MIC90 (Proteus mirabilis)?
Answer: The MIC90 was 2 µg/mL (≈ 6.82 µM).

Question: What about the MIC90 (Moraxella catarrhalis) of the same compound?
Answer: The MIC90 was 2 µg/mL (≈ 6.82 µM).

Question: What about the MIC90 (Haemophilus influenzae) of the same compound?
Answer: Its MIC90 is 0.5 µg/mL (≈ 1.7 µM).

Question: And the MIC90 (Neisseria gonorrhoeae)?
Answer: The MIC90 was 0.25 µg/mL (≈ 0.852 µM).

Question: What about the Activity (Staphylococcus aureus [2]) of the same compound?
Answer: The Activity was “Active”.

Question: And the MIC (Staphylococcus aureus [3])?
Answer: The MIC was 0.06 µg/mL (≈ 0.205 µM).

Question: What about the MIC (Staphylococcus aureus [4]) of the same compound?
Answer: The MIC was 0.06 µg/mL (≈ 0.205 µM).

Question: What about the MIC (Staphylococcus aureus [5]) of the same compound?
Answer: Its MIC is 0.06 µg/mL (≈ 0.205 µM).

Question: And the half-life [6]?
Answer: Its half-life is 5 h.

Question: And the half-life [7]?
Answer: Its half-life is 4.2 h.

Question: What about the half-life [8] of the same compound?
Answer: The half-life was 8.5 h.

Question: What about the half-life [9] of the same compound?
Answer: Its half-life is 9.2 h.

Question: What about the AUC(0-inf) [10] of the same compound?
Answer: The AUC(0-inf) was 23900 ng·h/mL.

Question: What about the AUC(0-inf) [11] of the same compound?
Answer: The AUC(0-inf) was 20300 ng·h/mL.

Question: And the AUC(0-inf) [12]?
Answer: Its AUC(0-inf) is 13900 ng·h/mL.

Question: What about the Cmax [13] of the same compound?
Answer: Its Cmax is 28900 ng/g.

Question: And the Cmax [14]?
Answer: The Cmax was 42100 ng/g.

Question: And the Cmax [15]?
Answer: Its Cmax is 37800 ng/g.

Question: What about the Cmax [16] of the same compound?
Answer: Its Cmax is 63000 ng/g.

Question: And the Cmax [17]?
Answer: The Cmax was 51700 ng/g.

Question: What about the Cmax [18] of the same compound?
Answer: Its Cmax is 30400 ng/mL.

Question: And the Activity (Canis familiaris)?
Answer: Its Activity is “Non-toxic”.

Question: What about the NOAEL at 336 h [19] of the same compound?
Answer: Its NOAEL at 336 h is 100 mg/kg/day.

Question: And the MTD [20]?
Answer: The MTD was greater than 200 mg/kg.

Question: What about the MTD [21] of the same compound?
Answer: Its MTD is greater than 200 mg/kg.

Question: And the Activity (Albumin)?
Answer: Its Activity is 95%.

Question: And the solubility thermodynamic [22]?
Answer: The solubility thermodynamic was 11.3 mg/mL (≈ 38500 µM).

Question: What about the solubility thermodynamic [23] of the same compound?
Answer: Its solubility thermodynamic is 11.3 mg/mL (≈ 38500 µM).

Question: What about the solubility thermodynamic [24] of the same compound?
Answer: The solubility thermodynamic was 0.02 mg/mL (≈ 68.2 µM).

Question: And the MIC90 [25]?
Answer: Its MIC90 is 0.5 µg/mL (≈ 1.7 µM).

Question: What about the IC50 [26] of the same compound?
Answer: The IC50 was 12 nM.

Question: And the MIC (Streptococcus pneumoniae)?
Answer: The MIC was greater than 32 µg/mL.

Question: What about the MIC (Enterococcus faecalis) of the same compound?
Answer: The MIC was greater than 32 µg/mL.

Question: And the Activity (Rattus norvegicus)?
Answer: Its Activity is “Non-toxic”.

Question: What about the MIC (Escherichia coli) of the same compound?
Answer: The MIC was 0.5 µg/mL (≈ 1.7 µM).

Question: What about the MIC (Staphylococcus aureus [27]) of the same compound?
Answer: The MIC was 0.062 µg/mL (≈ 0.211 µM).

Question: And the MIC90 (Staphylococcus aureus [28])?
Answer: The MIC90 was no more than 0.03 µg/mL.
